Laboratory results reported in ChEMBL document CHEMBL2016500, “Discovery and evaluation of spirocyclic derivatives as antagonists of the neuropeptide Y5 receptor” (Bioorg Med Chem Lett, 2012).
Calls of active or inactive are those of the source. The rule behind the calls is not given here.

Key:
[1] = biological target: T1, Neuropeptide Y receptor type 5 (Homo sapiens, UniProt Q15761); experiment: Displacement of [125I]PPY from human recombinant NPYY5 receptor expressed in insect Sf9 membranes; format: cell membranes
T1 sequence (Q15761 whole entry): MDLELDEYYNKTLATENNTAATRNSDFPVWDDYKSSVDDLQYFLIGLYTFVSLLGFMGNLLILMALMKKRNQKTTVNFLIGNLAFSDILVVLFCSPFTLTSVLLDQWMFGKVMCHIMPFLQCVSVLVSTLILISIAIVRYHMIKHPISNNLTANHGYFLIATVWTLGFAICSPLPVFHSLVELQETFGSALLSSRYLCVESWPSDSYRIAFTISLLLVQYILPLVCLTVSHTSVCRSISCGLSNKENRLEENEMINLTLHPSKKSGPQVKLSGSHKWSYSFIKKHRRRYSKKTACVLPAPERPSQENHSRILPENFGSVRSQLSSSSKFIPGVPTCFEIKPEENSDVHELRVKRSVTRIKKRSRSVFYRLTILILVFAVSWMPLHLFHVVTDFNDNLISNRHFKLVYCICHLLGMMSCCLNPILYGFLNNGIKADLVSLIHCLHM

[2] = tested on: Liver microsomes; experiment: Intrinsic clearance in human liver microsomes; format: ADME, Microsome
Outline: (§1)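 Metabolic stability in human or rat liver microsome preparations. Total intrinsic clearance scaled from in vitro microsomal half-life, given in […].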

[3] = tested on: Liver microsomes; experiment: Intrinsic clearance in rat liver microsomes; format: ADME, Microsome; outline: as §1
[4] = Half life in rat; format: ADME, organism-based; conditions: in vivo
[5] = Oral bioavailability in rat; format: ADME, organism-based; conditions: in vivo
[6] = Ratio of unbound fraction in plasma to brain in rat; format: ADME, cell-free
Outline: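 Unbound fraction measured separately in rat plasma and in rat brain; the value is expressed as fu,plasma/fu,brain.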

[7] = tested on: Plasma; experiment: Unbound fraction in diet-induced obese rat plasma at 5 mg/kg bid; format: ADME, organism-based; set-up: dose 5 mg/kg; conditions: in vivo
Outline: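 Diet-induced obese rats given 5 mg/kg bid. Unbound drug concentrations measured in plasma and brain.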

[8] = tested on: Rattus norvegicus; experiment: Antiobesity activity in diet-induced obese rat assessed as decrease in food intake at 5 mg/kg bid; format: functional; set-up: scale not given: the % may be the effect or the level left
Outline: (§2)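 Diet-induced obese rats dosed 5 mg/kg bid over a 4-day study. Food intake and body weight followed.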

[9] = tested on: Rattus norvegicus; experiment: Antiobesity activity in diet-induced obese rat assessed as decrease body weight at 5 mg/kg bid; format: functional, organism-based; set-up: dose 5 mg/kg; outline: as §2
[10] = Ratio of unbound fraction in rat brain at 5 mg/kg bid to Ki for human recombinant NPYY5 receptor expressed in insect Sf9 membranes; format: ADME, organism-based, Membrane; set-up: dose 5 mg/kg; conditions: in vivo
Outline: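 Unbound drug concentrations were measured in plasma and brain of diet-induced obese rats dosed at 5 mg/kg bid. The ratio is unbound brain concentration divided by Ki.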

[11] = biological target: T2, Neuropeptide Y receptor type 1 (Homo sapiens, UniProt P25929); experiment: Binding affinity to human NPYY1
T2 sequence (P25929 whole entry): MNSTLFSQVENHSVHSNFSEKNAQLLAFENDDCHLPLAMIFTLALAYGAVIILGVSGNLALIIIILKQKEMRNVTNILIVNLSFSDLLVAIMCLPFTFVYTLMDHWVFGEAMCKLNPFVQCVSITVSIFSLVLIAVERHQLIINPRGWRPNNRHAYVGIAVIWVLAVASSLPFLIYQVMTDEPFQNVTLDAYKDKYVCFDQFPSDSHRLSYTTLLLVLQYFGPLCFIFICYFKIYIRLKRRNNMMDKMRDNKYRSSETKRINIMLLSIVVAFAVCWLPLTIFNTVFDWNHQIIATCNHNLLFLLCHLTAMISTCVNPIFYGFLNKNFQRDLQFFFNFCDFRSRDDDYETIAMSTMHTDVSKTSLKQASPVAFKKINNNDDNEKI

[12] = tested on: Brain; experiment: Unbound concentration in diet-induced obese rat brain at 5 mg/kg bid; conditions: in vivo

| Compound | Ki [1] [nM] | CLint [2] [mL/min/kg] | CLint [3] [mL/min/kg] | further results |
| --- | --- | --- | --- | --- |
| CN(C(=O)Nc1cnc(-c2ccccc2)cn1)[C@H]1CC[C@@]2(CC1)Cc1ccccc1C(=O)O2 | 4.6 | 59 | 333 |  |
| CN(C(=O)Nc1ccn(-c2ccccc2F)n1)[C@H]1CC[C@]2(CC1)OC(=O)c1ccncc12 | 0.8 | < 7 | 28 |  |
| CN(C(=O)Nc1cnc(-c2ccccc2)cn1)[C@H]1CC[C@]2(CC1)OC(=O)c1ccncc12 | 1 | < 6 | < 25 | half-life [4]: 2 h; bioavailability [5]: 80%; Ratio [6]: 3.3; Cp(f) [7]: 67 nM; Activity [8]: <10%; Activity [9]: inactive; Ratio [10]: 25; Ki [11]: > 10000 nM; Concentration [12]: 27 nM |
| CN(C(=O)Nc1ccn(-c2ccccc2F)n1)[C@H]1CC[C@]2(CC1)COc1ccccc12 | 8 | 68 | > 1120 |  |
| CN(C(=O)Nc1cnc(-c2ccccc2)cn1)[C@H]1CC[C@@]2(CC1)Cc1cnccc1C(=O)O2 | 82 | < 26 | 86 |  |
| CN(C(=O)Nc1ccn(-c2ccccc2F)n1)[C@H]1CC[C@@]2(CC1)Cc1cnccc1C(=O)O2 | 188 |  |  |  |
| O=C1O[C@]2(CC[C@H](C(=O)Nc3ccn(-c4ccccc4F)n3)CC2)c2cnccc21 |  |  |  | Activity [9]: Active |
| O=C(CC1CCC2(CC1)Cc1ccccc1C(=O)O2)Nc1cnc(-c2ccccc2)cn1 (mixture of isomers) | 301 |  |  |  |
| O=C(Nc1ccn(-c2ccccc2F)n1)NC1CCC2(CC1)OC(=O)c1ccncc12 (mixture of isomers) | 849 |  |  |  |
| CN(C(=O)Nc1cnc(-c2ccccc2)cn1)[C@H]1CC[C@@]2(CC1)OC(=O)c1ccncc12 | 0.9 | < 7 | 12 |  |
| CC(C)(C)S(=O)(=O)N[C@H]1CC[C@H](C(=O)Nc2ccc(C(F)(F)F)cn2)CC1 | 5 |  |  |  |
| CN(C(=O)Nc1ccn(-c2ccccc2F)n1)[C@H]1CC[C@]2(CC1)OCc1ccccc12 | 10 | 67 | > 1120 |  |
| CCN(C(=O)Nc1cnc(-c2ccccc2)cn1)[C@H]1CC[C@@]2(CC1)Cc1ccccc1C(=O)O2 | 11 |  |  |  |
| O=C1O[C@]2(CC[C@@H](N(CC(F)(F)F)C(=O)Nc3cnc(-c4ccccc4)cn3)CC2)Cc2ccccc21 | 2330 | < 7 |  |  |
| CN(C(=O)Nc1ccn(-c2ccccc2F)n1)[C@H]1CC[C@@]2(CC1)Cc1ccccc1C(=O)O2 | 2.4 | 28 | 290 |  |
| CN(C(=O)Nc1ccn(-c2ccccc2F)n1)[C@H]1CC[C@@]2(CC1)OC(=O)c1ccccc12 | 22 |  |  |  |
| CN(C(=O)Nc1ccn(-c2ccccc2F)n1)[C@H]1CC[C@]2(CC1)OC(=O)c1ccccc12 | 0.7 | 24 | 165 |  |
